Compound activity (PubChem)
This is one part of a sample in which hits are shown more often than they occur.
E-selectin induc = E-selectin induction in HUVECs, primary screen, imaging, HUVEC, immunofluorescence imaging, single point; P16581; normalized: neutral wells 0, TNF-alpha wells 100; activation, % at 7.58 µM; 0.37% of 260,000 active; AID 686992, 2013;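 active = mean E-selectin-positive cell signal at least 10% of the positive control, reached in at least 60% of replicates, without over 20% cell loss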
Target sequence (P16581 whole entry, looked up): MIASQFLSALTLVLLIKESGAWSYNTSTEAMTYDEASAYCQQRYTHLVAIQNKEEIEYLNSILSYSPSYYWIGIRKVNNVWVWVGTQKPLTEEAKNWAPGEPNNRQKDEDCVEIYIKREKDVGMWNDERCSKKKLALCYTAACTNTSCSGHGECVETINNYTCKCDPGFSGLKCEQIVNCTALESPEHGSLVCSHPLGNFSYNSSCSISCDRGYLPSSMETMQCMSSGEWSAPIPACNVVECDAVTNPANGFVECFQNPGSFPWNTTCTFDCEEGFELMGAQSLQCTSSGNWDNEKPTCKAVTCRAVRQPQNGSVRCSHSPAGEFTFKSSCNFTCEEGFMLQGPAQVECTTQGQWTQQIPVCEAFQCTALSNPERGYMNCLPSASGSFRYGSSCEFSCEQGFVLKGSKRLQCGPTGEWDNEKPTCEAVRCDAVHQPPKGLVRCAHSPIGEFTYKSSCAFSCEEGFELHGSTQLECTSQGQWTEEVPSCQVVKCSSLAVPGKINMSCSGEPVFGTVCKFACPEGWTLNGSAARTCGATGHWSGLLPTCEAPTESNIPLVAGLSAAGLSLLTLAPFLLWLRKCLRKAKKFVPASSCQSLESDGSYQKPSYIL
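Test system – human umbilical vein endothelial cells (HUVEC), E-selectin induction · Input – 3,000 HUVEC seeded per well · Buffer or medium – EGM-2, gelatin · Compound dosing – single-point compound dose · Detection – immunofluorescence imaging · Measure – percent E-selectin-positive cells · Controls – TNF-alpha high, DMSO low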
Numbers stand for hits; – = inactive.

SMILES	E-selectin induc
C[C@@H]1CN([C@@H](C)CO)C(=O)c2cc(NC(=O)CCCN(C)C)ccc2O[C@@H](C)CCCCO[C@H]1CN(C)CC1CCCCC1	–
CC(C)NC(=O)N(C)C[C@@H]1Oc2ccc(NS(=O)(=O)c3cccs3)cc2CC(=O)N([C@@H](C)CO)C[C@H]1C	29
O=C(N[C@@H]1C=C[C@@H](CC(=O)N2CCc3ccccc3C2)O[C@H]1CO)C1CC1	–
C[C@H](CO)N1C[C@H](C)[C@H](CN(C)Cc2ccc(Oc3ccccc3)cc2)Oc2ccc(NS(=O)(=O)c3ccc(Cl)cc3)cc2C1=O	–
CC1Cc2ccccc2N1C(=O)CNc1ccccc1N1CCCCC1 (configuration not stated)	–
CN1C(=O)c2cc(NC(=O)C3CCCCC3)ccc2OC[C@@H]2O[C@@H](CC(=O)NCc3ccccc3F)CC[C@@H]21	–
CC(C)NC(=O)N(C)C[C@@H]1Oc2ccc(NS(=O)(=O)c3cccs3)cc2CC(=O)N([C@@H](C)CO)C[C@@H]1C	–
O=C(N/N=C/c1ccc2c(c1)OCO2)C(=O)Nc1ccccc1	–
COc1cccc(-c2ccc3n(c2=O)C[C@H]2[C@H](CO)[C@@H](C(=O)NC4CCC4)N[C@@H]32)c1	–
C[C@H]1CN([C@@H](C)CO)C(=O)c2cc(NC(=O)c3ccncc3)ccc2O[C@@H]1CN(C)S(=O)(=O)c1ccc(F)cc1	–
Cc1noc(C)c1NC(=O)N(C)C[C@@H]1Oc2ccc(NC(=O)Cn3cnnn3)cc2C(=O)N([C@@H](C)CO)C[C@@H]1C	103
O=C(NC(=S)Nc1ccccn1)c1cncc(Br)c1	26
CCC(=O)N(C)C[C@H]1Oc2ncc(Br)cc2C(=O)N([C@H](C)CO)C[C@H]1C	–
C[C@@H]1CN([C@H](C)CO)C(=O)c2cc(NS(=O)(=O)c3cn(C)cn3)ccc2O[C@@H](C)CCCCO[C@@H]1CN(C)C	–
C[C@@H]1CN([C@@H](C)CO)C(=O)c2cccc(NC(=O)Nc3ccccc3)c2O[C@@H]1CN(C)C	–
Cc1noc(C)c1NC(=O)N(C)C[C@@H]1Oc2ccc(NC(=O)c3ccncc3)cc2C(=O)N([C@H](C)CO)C[C@H]1C	354
CCNC(=O)C[C@@H]1CC[C@@H]2[C@H](COc3ccc(NC(=O)Nc4ccccc4Cl)cc3C(=O)N2C)O1	–
COc1ccc(S(=O)(=O)Nc2ccc3c(c2)CC(=O)N([C@H](C)CO)C[C@@H](C)[C@H](CN(C)C(=O)NC2CCCCC2)O3)cc1	48
O=C(NC(=S)Nc1ccccc1O)c1cncc(Br)c1	–
C[C@H]1CN([C@@H](C)CO)C(=O)c2cccc(NC(=O)Nc3ccc(F)cc3)c2O[C@H]1CN(C)CC1CC1	–
COc1ccc(S(=O)(=O)N(C)C[C@H]2Oc3c(NS(=O)(=O)c4ccc(F)cc4)cccc3C(=O)N([C@@H](C)CO)C[C@H]2C)cc1	–
CCC(=O)N(C)C[C@@H]1Oc2cc(C#CC3CCCC3)ccc2S(=O)(=O)N([C@@H](C)CO)C[C@@H]1C	–
CC(C)(C)c1cc(CCC(=O)NCc2ccccn2)cc(C(C)(C)C)c1O	99.6
C[C@@H]1CN([C@H](C)CO)C(=O)c2cc(NC(=O)C3CCCCC3)ccc2O[C@@H](C)CCCCO[C@@H]1CN(C)Cc1ccc(Cl)c(Cl)c1	–
COc1ccc(S(=O)(=O)Nc2cccc3c2O[C@H](CN(C)C(=O)Nc2cccc4ccccc24)[C@@H](C)CN([C@@H](C)CO)C3=O)cc1	–
SMILES	E-selectin induc
COc1cccc(NC(=O)N[C@H]2C=C[C@H](CC(=O)Nc3ccc(-c4ccccc4)cc3)O[C@@H]2CO)c1	–
Cc1ccc(S(=O)(=O)N[C@H]2CC[C@H](CC(=O)NCCc3ccncc3)O[C@@H]2CO)cc1	–
C[C@H](CO)N1C[C@H](C)[C@H](CN(C)C(=O)Nc2ccc3c(c2)OCO3)Oc2c(NS(=O)(=O)c3cn(C)cn3)cccc2C1=O	–
COc1ccc(NC(=O)Nc2ccc3c(c2)[C@@H]2C[C@H](CC(=O)NCc4ccc5c(c4)OCO5)O[C@H](CO)[C@@H]2O3)cc1	–
Cc1ccc(S(=O)(=O)N(C)C[C@H]2Oc3ccc(NC(=O)Nc4c(C)noc4C)cc3C(=O)N([C@H](C)CO)C[C@H]2C)cc1	–
CCCSc1nc2c(c(=O)n(C)c(=O)n2C)n1C	–
Cc1noc(C)c1NC(=O)Nc1ccc2c(c1)C(=O)N([C@@H](C)CO)C[C@H](C)[C@H](CN(C)Cc1ccc(C(F)(F)F)cc1)OCCCC[C@H](C)O2	–
CCC(=O)N1CC[C@@H]2[C@H]1c1cc(-c3ccc(F)cc3)ccc1N[C@@H]2CO	–
CN(CC(=O)Nc1cccc(F)c1)CC(=O)N1CCc2ccccc21	182.0
COc1ccc(-c2ccc(C3[C@H]4CNC[C@@H]3N4S(=O)(=O)c3cccc(OC)c3)cc2)cc1 (some centres not stated)	–
CCCCNC(=O)N1c2ccccc2CC1C (configuration not stated)	155
C[C@@H]1CN([C@H](C)CO)C(=O)c2cc(NS(=O)(=O)c3cccs3)ccc2O[C@@H](C)CCCCO[C@H]1CN(C)Cc1ccc2c(c1)OCO2	–
C[C@H](CO)N1C[C@H](C)[C@@H](CN(C)Cc2ccncc2)Oc2ncc(C#CCN(C)C)cc2C1=O	–
CCc1ccc(C(=O)NNc2ccc(F)cc2)cc1	–
O=C(Cc1ccccn1)N1CC(=O)N2[C@H](C1)[C@H](c1ccc(-c3ccc(F)cc3)cc1)[C@@H]2CO	–
CO[C@H]1CN(C)C(=O)c2ccc(NC(=O)NC(C)C)cc2OC[C@H](C)N(C(=O)C2CCC2)C[C@@H]1C	–
O=C(O)CN1C(=O)/C(=C\c2cc(Br)ccc2OCc2ccc(Cl)cc2)SC1=S	49
CCCN(C)C[C@@H]1Oc2ncc(-c3ccc(F)cc3)cc2C(=O)N([C@H](C)CO)C[C@@H]1C	–
CC(C)(C)c1cc(CCC(=O)NN)cc(C(C)(C)C)c1O	–
C[C@H](CO)N1C[C@H](C)[C@@H](CN(C)S(C)(=O)=O)Oc2ccc(NC(=O)CCCCCC(=O)Nc3ccccc3N)cc2CC1=O	36
Cc1cccc(S(=O)(=O)N2CC[C@@H]3[C@@H](CO)Nc4ccc(C#Cc5cccnc5)cc4[C@@H]32)c1	–
O=C(C[C@@H]1CC[C@H]2[C@@H](COC[C@H](O)CN2C(=O)c2ccccn2)O1)N1CCN(c2ccccc2)CC1	–
CCCC#Cc1ccc2c(c1)O[C@H](CN(C)C(=O)c1ccccc1)[C@H](C)CN([C@@H](C)CO)S2(=O)=O	–
CO[C@@H](CN(C)Cc1nccs1)[C@@H](C)CN([C@@H](C)CO)S(=O)(=O)c1ccc(C)cc1	–
C/C(=N\NC(=O)C1CC1)c1ccc(Cl)cc1	120.6
SMILES	E-selectin induc
O=C(C[C@@H]1CC[C@H]2[C@@H](COC[C@H](O)CN2C(=O)c2ccc(F)cc2)O1)Nc1ccc(-c2ccccc2)cc1	38.0
COc1ccc(S(=O)(=O)N(C)C[C@H]2Oc3ccc(NC(=O)c4ccncc4)cc3C(=O)N([C@@H](C)CO)C[C@H]2C)cc1	–
C[C@@H]1CN([C@H](C)CO)C(=O)c2cccc(NS(C)(=O)=O)c2O[C@H]1CN(C)Cc1ccncc1	125
CN(C)c1ccc(C=c2c3cc(O)ccc3n3c2cc(-c2ccccc2)[n+]3C)cc1	139.0
COc1ccc(S(=O)(=O)NCc2cc(=O)n(C)c(=O)n2C)cc1F	–
CC(C)CC#Cc1ccc2c(c1)O[C@@H](CN(C)C(=O)Cc1cccnc1)[C@@H](C)CN([C@H](C)CO)S2(=O)=O	–
CCN(CC)c1ccc(C=Nc2cccnc2Cl)c(O)c1	–
COc1ccc(S(=O)(=O)N(C)C[C@@H]2Oc3ccc(NC(=O)c4ccncc4)cc3C(=O)N([C@H](C)CO)C[C@H]2C)cc1	28
Clc1ccc(/C=N/Nc2ccccn2)cc1	–
